Data: paper PMC2843818 (Bioorganic & medicinal chemistry letters, 2010)

Experiments:
lymphopenia = experiment: Mouse lymphopenia; type: in vivo; conditions: for duration of sustained lymphopenia: mouse PK/PD study
How it was run: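 Mouse PK/PD study with single doses of test compound at 1 or 2 mg/kg. Lymphopenia was followed over time to find how long it lasted. Pharmacokinetics were measured in parallel: oral bioavailability, half-life, clearance, volume, and percent in vivo phosphorylation.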

hS1P1 [1] = molecular target: T1, hS1P1 (Homo sapiens, UniProt P21453); experiment: Calcium mobilization Gq assay, S1P1; type: cell-based; conditions: for EC50 S1P1: calcium mobilization Gq assay, whole cell
human S1P3 = human S1P3 (Homo sapiens, UniProt Q99500); experiment: Calcium mobilization Gi assay, S1P3; type: cell-based; conditions: for EC50 S1P3: calcium mobilization Gi assay, whole cell
hS1P1 [2] = molecular target: T1, hS1P1; experiment: Calcium mobilization Gi assay, S1P1; type: cell-based; conditions: for EC50 S1P1: calcium mobilization Gi assay, whole cell

human S1P3, sequence (Q99500 whole entry): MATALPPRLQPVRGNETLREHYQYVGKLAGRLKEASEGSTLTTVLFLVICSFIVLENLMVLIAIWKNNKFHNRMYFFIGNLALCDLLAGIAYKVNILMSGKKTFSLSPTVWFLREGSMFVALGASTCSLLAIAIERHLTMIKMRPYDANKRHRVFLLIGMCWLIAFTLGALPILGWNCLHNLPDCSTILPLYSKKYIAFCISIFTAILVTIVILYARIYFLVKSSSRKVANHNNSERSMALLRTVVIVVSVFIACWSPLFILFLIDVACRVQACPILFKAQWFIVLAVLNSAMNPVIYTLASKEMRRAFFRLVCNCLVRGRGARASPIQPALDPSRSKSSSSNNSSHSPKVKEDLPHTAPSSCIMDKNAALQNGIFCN
T1 sequence (P21453 whole entry): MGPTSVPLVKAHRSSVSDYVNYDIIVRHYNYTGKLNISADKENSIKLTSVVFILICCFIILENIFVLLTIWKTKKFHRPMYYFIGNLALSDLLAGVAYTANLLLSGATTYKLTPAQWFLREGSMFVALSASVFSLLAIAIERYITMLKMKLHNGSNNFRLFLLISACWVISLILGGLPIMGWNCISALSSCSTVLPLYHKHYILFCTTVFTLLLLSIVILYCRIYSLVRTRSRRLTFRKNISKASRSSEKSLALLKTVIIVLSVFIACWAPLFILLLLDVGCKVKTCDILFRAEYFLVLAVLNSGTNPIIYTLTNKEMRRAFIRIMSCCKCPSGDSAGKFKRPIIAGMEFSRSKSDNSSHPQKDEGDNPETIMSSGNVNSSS

CCCCCCCCc1ccc2c(c1)CC[C@H]([C@](C)(N)CO)C2 [(2S, 2’S)-5]
Mouse Lymphopenia ED50 (lymphopenia): not active

CCCCCCCCc1ccc2c(c1)CC[C@H]([C@](C)(N)COP(=O)(O)O)C2 [(2S, 2’S)-6]
EC50 S1P1 (hS1P1 [1]): not active
EC50 S1P3 (human S1P3): no activity
S1P1/S1P3 selectivity (hS1P1 [2]; Gi assay): great S1P1/S1P3 selectivity
EC50 S1P1 (hS1P1 [2]): significantly less active

CCCCCCCCc1ccc2c(c1)CC[C@@H]([C@](C)(N)CO)C2 [(2S, 2’R)-5]
ED50 (lymphopenia; Mus musculus, read-out: Mouse Lymphopenia ED50): > 5 mg/kg
Mouse Lymphopenia ED50 (lymphopenia): not active

CCCCCCCCc1ccc2c(c1)CC[C@@H](C(N)(CO)CO)C2 [(2’R)-3]
duration of sustained lymphopenia (lymphopenia; 2 mg/kg dose): 72 h

CCCCCCCCc1ccc2c(c1)CC[C@@H]([C@@](C)(N)COP(=O)(O)O)C2 [(2R, 2’R)-6]
EC50 S1P1 (hS1P1 [1]): very active

CCCCCCCCc1ccc2c(c1)CC[C@H]([C@@](C)(N)CO)C2 [(2R, 2’S)-5, (−)-(R)-2-amino-2-((S)-6-octyl-1,2,3,4-tetrahydronaphthalen-2-yl) propan-1-ol]
duration of sustained lymphopenia (lymphopenia; 1 mg/kg dose): one-week

CCCCCCCCc1ccc2c(c1)CC[C@@H]([C@](C)(N)COP(=O)(O)O)C2 [(2S, 2’R)-6]
EC50 S1P3 (human S1P3): no activity
S1P1/S1P3 selectivity (hS1P1 [2]; Gi assay): great S1P1/S1P3 selectivity
EC50 S1P1 (hS1P1 [2]): significantly less active

CCCCCCCCc1ccc2c(c1)CC[C@H]([C@@](C)(N)COP(=O)(O)O)C2 [(2R, 2’S)-6]
selectivity of S1P1 over S1P3 (hS1P1 [1]; Gq assay, compared to FTY720): moderate selectivity
EC50 S1P1 (hS1P1 [1]): very active

CCCCCCCCc1ccc2c(c1)CC[C@@H](C(N)(CO)COP(=O)(O)O)C2 (single isomer, unassigned) [(2’R)-3-P isomer 2]
EC50 S1P3 (human S1P3): not active

CCCCCCCCc1ccc(CC[C@@](N)(CO)COP(=O)(O)O)cc1 [(R)-FTY720-P, reference compound]
EC50 S1P1 (hS1P1 [1]): not active
EC50 S1P3 (human S1P3): not active

CCCCCCCCc1ccc2c(c1)CC[C@@H](C(N)(CO)COP(=O)(O)O)C2 (single isomer, unassigned) [(2’R)-3-P isomer 1]
fold less potent at S1P3 than (S)-FTY720-P (human S1P3; Gi assay): 2 fold
fold less potent at S1P1 than (S)-FTY720-P (hS1P1 [2]; Gi assay): 6 fold
